In ChEMBL document CHEMBL1147829, “4-(Aminoalkylamino)-3-benzimidazole-quinolinones as potent CHK-1 inhibitors” (Bioorg Med Chem Lett, 2006):
Activity calls are given as the source filed them. The rule behind the calls is not given here.

Molecular target: T1, Serine/threonine-protein kinase Chk1 (Homo sapiens, UniProt O14757)
T1 sequence (O14757 whole entry): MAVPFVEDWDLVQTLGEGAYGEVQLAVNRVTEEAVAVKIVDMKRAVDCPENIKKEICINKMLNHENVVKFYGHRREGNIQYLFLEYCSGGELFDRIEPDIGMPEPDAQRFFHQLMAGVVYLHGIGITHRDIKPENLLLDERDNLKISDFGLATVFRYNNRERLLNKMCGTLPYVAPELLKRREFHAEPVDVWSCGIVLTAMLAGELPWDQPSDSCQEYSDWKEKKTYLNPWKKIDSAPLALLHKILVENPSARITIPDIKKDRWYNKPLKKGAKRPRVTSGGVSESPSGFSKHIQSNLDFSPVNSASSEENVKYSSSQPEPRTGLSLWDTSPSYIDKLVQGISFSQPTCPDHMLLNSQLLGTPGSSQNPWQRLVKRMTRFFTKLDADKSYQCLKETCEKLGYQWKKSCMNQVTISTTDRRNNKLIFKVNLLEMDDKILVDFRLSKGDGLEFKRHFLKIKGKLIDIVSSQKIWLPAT
Test: Inhibition of CHK1

Question: Cc1ccc2[nH]c(=O)c(-c3nc4ccccc4[nH]3)c(NC3CCCNC3)c2c1 (stereo unspecified) was tested. Which IC50 did it give?
Answer: The IC50 was 1.4 nM.

Question: With Cc1cccc2c(N[C@@H]3CN4CCC3CC4)c(-c3nc4ccccc4[nH]3)c(O)nc12 as the molecule, how does the IC50 read?
Answer: The IC50 was 138 nM.

Question: How did the IC50 turn out when Oc1nc2ccc(Cl)cc2c(NC2CCCNC2)c1-c1nc2ccccc2[nH]1 (stereo unspecified) was run?
Answer: Its IC50 is 1.04 nM.

Question: How did the IC50 turn out when Oc1nc2ccc(Cl)cc2c(N[C@H]2CCNC2)c1-c1nc2ccccc2[nH]1 was run?
Answer: Its IC50 is 0.5 nM.

Question: With Cc1ccc2nc(O)c(-c3nc4ccccc4[nH]3)c(NC3CCNCC3)c2c1 as the molecule, how does the IC50 read?
Answer: The IC50 was 3.3 nM.

Question: O=c1[nH]c2ccc(Cl)cc2c(NC2CCNCC2)c1-c1nc2ccccc2[nH]1 was tested. Which IC50 did it give?
Answer: Its IC50 is 3.3 nM.

Question: With O=c1[nH]c2ccc(Cl)cc2c(N[C@@H]2CCNC2)c1-c1nc2ccccc2[nH]1 as the molecule, how does the IC50 read?
Answer: The IC50 was 7.2 nM.

Question: With O=c1[nH]c2ccccc2c(N[C@H]2CN3CCC2CC3)c1-c1nc2ccccc2[nH]1 as the molecule, how does the IC50 read?
Answer: The IC50 was 482 nM.

Question: With Cc1ccc2nc(O)c(-c3nc4ccccc4[nH]3)c(N[C@@H]3CN4CCC3CC4)c2c1 as the molecule, how does the IC50 read?
Answer: The IC50 was 0.35 nM.

Question: Which IC50 does the source give for O=c1[nH]c2ccccc2c(N[C@@H]2CN3CCC2CC3)c1-c1nc2ccccc2[nH]1 here?
Answer: Its IC50 is 7.6 nM.

Question: With CCN(CC)c1c(-c2nc3ccccc3[nH]2)c(=O)[nH]c2ccccc12 as the molecule, how does the IC50 read?
Answer: The IC50 was over 30000 nM.

Question: Which IC50 does the source give for O=c1[nH]c2ccc(Cl)c(Cl)c2c(N[C@@H]2CN3CCC2CC3)c1-c1nc2ccccc2[nH]1 here?
Answer: The IC50 was 21.7 nM.

Question: Nc1c(-c2nc3ccccc3[nH]2)c(=O)[nH]c2ccccc12 was tested. Which IC50 did it give?
Answer: Its IC50 is 731 nM.

Question: With O=c1[nH]c2ccccc2c(O)c1-c1nc2ccccc2[nH]1 as the molecule, how does the IC50 read?
Answer: The IC50 was 2950 nM.

Test system: MDA-MB-435
Test: Cytotoxicity against human MDA-MB-435 cells in presence of camptothecin
Format: functional, cell-based
In short: (§1)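 MDA-MB-435 cells seeded at 5×10³ per well and allowed 4 h at 37 °C under 5% CO₂. They were then exposed to the agent alone or combined with camptothecin, with DMSO as vehicle control, for 48 h. MTS was developed 4 h and read at 490 nm with medium-only background subtracted. Percent was calculated relative to DMSO-treated cells.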

Question: With O=c1[nH]c2ccc(Cl)cc2c(N[C@@H]2CN3CCC2CC3)c1-c1nc2ccccc2[nH]1 as the molecule, how does the Activity read?
Answer: The Activity was “Active”.

Test system: MDA-MB-435
Test: Cytotoxicity against human MDA-MB-435 cells
Format: functional, cell-based
In short: as §1

Question: With O=c1[nH]c2ccc(Cl)cc2c(N[C@@H]2CN3CCC2CC3)c1-c1nc2ccccc2[nH]1 as the molecule, how does the EC50 read?
Answer: Its EC50 is 80 nM.
